Results published in the EternaBench riboswitch data.

Tested on: MS2 coat protein
Assay: apparent Kd, MS2 coat protein; higher = weaker binding; RNA-MaP array; FMN 200 µM where present
Method in brief: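 Designs were transcribed by stalled E. coli RNA polymerase on Illumina sequencing-chip clusters. They were titrated with SNAP-549-labelled MS2 coat protein from 0.7 or 1.5 nM, doubling to 3 µM, in 100 mM Tris-HCl pH 7.5, 80 mM KCl, 4 mM MgCl2, BSA, DTT, yeast tRNA and Tween-20, without and then with constant ligand. The apparent Kd is the median of filtered per-cluster fits after normalisation of green signal to red-channel RNA signal and control-cluster median Fmax.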

[1] = designed as: OFF switch for flavin mononucleotide, no ligand
[2] = ligand present: flavin mononucleotide, designed as: OFF switch for flavin mononucleotide
[3] = designed as: ON switch for flavin mononucleotide, no ligand
[4] = ligand present: flavin mononucleotide, designed as: ON switch for flavin mononucleotide

Row | Sequence | apparent Kd [1] [nM] | apparent Kd [2] [nM] | apparent Kd [3] [nM] | apparent Kd [4] [nM]
1 | AACAGUACAGGAUAUACAUGAGGAUCACCCAUGUGAGAUUUAAGUGGCGUACCACAAAGUAGAAGGGUACUGGA | 38 | 187 | – | –
2 | AUCAUUCGUGUAGGAUAUGCGUGGCGAAGCUAUGCAGAAGGACAUGAGGAUCACCCAUGUCUUUCUCGAGCUGUAGCUCGAGGA | 21.3 | 92.2 | – | –
3 | CAUGAUCAUGUAGGAUAUAUACUGGAAUACAGUAUAGAAGGACAUGAGGAUCACCCAUGUUAUGUGCCUCCAAGUGAGAUCAUG | 20.1 | 28.3 | – | –
4 | CGAUGGUAGACAGGAUAUCGACCGGGAUACUAUGAAGACUAUAAACACAUGAGGAUCACCCAUGUCGAGAAGGGUCUCACAGCG | 37.1 | 60.9 | – | –
5 | UUAUUUUGUCAAGGAUAUGUAUUAUUGAUUUGAAAACAUGAGGAUCACCCAUGUAUAUGGUGGGAACAGAAGGUGAAUAAGUAA | 248 | 235 | – | –
6 | AUCAUGAGAGGAUAUACAUGAGGAUCACCCAUGUGGUAAACACCAUGAGCUCAAUUACGUAGAAGGCUCAUUUG | 26.4 | 45.6 | – | –
7 | CCUUUGCUAUAUACAUGAGGAUCACCCAUGUCCACUGACAGACAGGAUAUCCUUAGAAACUAGCAGGAGAAGGGUCAGUCAUAC | – | – | 263 | 328
8 | GGAAAUCAUGUAGGAUAUGCAUGGCGAAGCUACGCAGAAGGACAUGAGGAUCACCCAUGUUAUAGCUACCCAGUUAGGUGGCAA | 122 | 172 | – | –
9 | ACAUGAGGAUCACCCAUGUGAAACCAAUGGCUGACUUUGAGCUAGGAUAUUUGUGCAUAUCAAACAAAGAAGGAGCAUUACUGG | 41.1 | 37.9 | – | –
10 | AAGUAGAUCCGAGGAUAUACAUAGUGGAAUCGCUACAUGAGGAUCACCCAUGUAGAAGGCGGAUCUACAGGUACUAAAGUACCA | 14 | 112 | – | –
11 | GUACAGUAGUGAGGAUAUACGAGAUCGAUAGAUCGGCGAUCCAAUAAUACAUGAGGAUCACCCAUGUAGAAGGCACUUCUGUAC | 7.69 | 113 | – | –
12 | CAUGAUUGGGAAGGAUAUUGACCUAGUUAGUGCCGAGAAGGUCCCUUUCACAUGAGGAUCACCCAUGUGAGACUGGUGUUCGAG | 26.5 | 50.4 | – | –
13 | GUAGCAUACCGAGGAUAUUCAUACAGGAAACUGACAUGAGGAUCACCCAUGUGGCGAAAGCCUUGGGAGAAGGCGGAAUGCUAC | – | – | 637 | 28.4
14 | GGUCGGAGCAGAGGAUAUACAUGAGGAUCACCCAUGUAAUAAAGUGAAGCCUGGAAACAGGCAAUGUAGAAGGCUGCUCCGACA | 10.8 | 70.6 | – | –
15 | GGGCCACAUGAGGAUCACCCAUGUAAACCCGUGCUCAGGGCACAGGAUAUGGGCCUGGAUUAGGCCCAGAAGGGUGGUCUGGCC | – | – | 29.4 | 10.6
16 | CGCCGCACCAGCCGGCGGCAGGGUCAGGAUAUACAUGAGGAUCACCCAUGUGAACGGUGCCCAAUGUAGAAGGGACGAAGAGAC | 20.5 | 32.6 | – | –
17 | UUAGCAUACCGAGGAUAUUCAUAUAAUAAAUAAACAUGAGGAUCACCCAUGUGGCGAAAGCCUAGGGAGAAGGCGGAAUGCUUU | – | – | 177 | 28.1
18 | AAAGGCCAAGGAUAUACAUGAGGAUCACCCAUGUCGAGUCCCGGGCAUGUAAGUUGGUGUAGAAGGUGGAAGAA | 13.4 | 13.5 | – | –
19 | GGAAAACAUGAGGAUCACCCAUGUGAGGAUAUCGAUGUCCAAUUUAAAGUGCGGGACUCGAGAAGGCACUUGGA | 43 | 30.1 | – | –
20 | GUGGUGCAUAUACGUGGAUGUACAUGAGGAUCACCCAUGUAAGAGGAUAUGCGGAUACUAGCUCAGCAGAAGGCUUACAAAUAA | 16.1 | 73.8 | – | –
21 | GCGCUAAAACAGAAGGCCAAAUACAUGAGGAUCACCCAUGUCGAAUCAUGGAGGAUAUGUUAUUAAUUACACGCAGAUGAGCGC | – | – | 90.8 | 9.9
22 | GUGCUCGUGUGAGGAUAUGCCGCCGUUUCGGCUGCAGAAGGUGCUACGUUACAUGAGGAUCACCCAUGUCUCUGUUGUUUCGUG | – | – | 21 | 21.4
23 | UUAUUUAGUGUGAGGAUAUGCUGGUCGAUAGAUCAGCAGAAGGCACAUGAGGAUCACCCAUGUAAUAUAUUAAA | 58.9 | 248 | – | –
24 | AAAACAUGAGGAUCACCCAUGUAAAGAUCGGUCGAUCAAGGUGAGGAUAUACAAUAAUUGAUGGAGUAGAAGGCACUGGGUUGA | – | – | 227 | 127
25 | UAUGUAUUCGUAGGAUAUCCGUCGCCACCGUGUGGAGAAGGACGAACAUGAGGAUCACCCAUGUAUCAUGGUGUAGACACUUUU | 98.4 | 154 | – | –
26 | UUGGACGUCGUAGGAUAUGUAGGAUAUUCCUACAUGAGGAUCACCCAUGUUGACGUGGAAGAAGGACAGAAGGACGAUGUCCAU | – | – | 55.3 | 4.63
27 | GCAUUGAUAACAGGAUAUAUGUUUCCUACAUGAGGAUCACCCAUGUAGGUGAUCAGCCGCGAAAAGUAGAAGGGUUAUCAAUGC | – | – | 18 | 16.7

Row | Sequence | apparent Kd [1] [nM] | apparent Kd [2] [nM] | apparent Kd [3] [nM] | apparent Kd [4] [nM]
28 | GAAUUAUUACAGAAGGUGUUUUACAUGAGGAUCACCCAUGUUUUAUUGUUUAAAUUUGAUAUUUACAAGGAUAUGUACUAAUCU | – | – | 32.1 | 24.3
29 | AAGUAGGGAGGAUAUACAUAGAUACAGAUUCAUGUGGAACUACAUGAGGAUCACCCAUGUAGAAGGCCCUAAUA | 27.2 | 102 | – | –
30 | AUCAGCUCGUCAGGAUAUACGUCACUGCGUCAGCAGUGUGGUAAGAUCACAUGAGGAUCACCCAUGUAGAAGGGACGAGCUGAG | 14.1 | 284 | – | –
31 | AAUUAUUUUUGAGGAUAUGGUGGUGAAACACCACCAGAAGGCGGAAUAAACAUGAGGAUCACCCAUGUGAGCCUGAUGCUUAUG | 21.3 | 40.5 | – | –
32 | CGAUGGCAUGUAGGAUAUCGAGCUCAAAGAGCUCGAGAAGGACAUGAGGAUCACCCAUGUCGUCACAGACAGUGACGGCUAUCG | 24.4 | 133 | – | –
33 | GUGGCUUAUGAGAAGGCGAUCAUGAAACAUGAUCGAGGAUAUCAUGUAAACAUGAGGAUCACCCAUGUAUGGGUAUUAUGCUAC | – | – | 291 | 53.9
34 | ACAUGAGGAUCACCCAUGUUUUUCGGGUACUCUUUUUACAGCAAGGAUAUGCAUUAUUUUUUUACGCAGAAGGUGCUUUACGUC | 114 | 196 | – | –
35 | UUGGACGUCGUACGAUAUGUAGGAUAUUCCUACAUGAGGAUCACCCAUGUUGACAUGGAAGAAGGACAGAAGGACGAUGUCCAU | – | – | 151 | 5.61
36 | GGUGCACGCACAGGAUAUCCGGCGGAGCUCGUCGGAGAAGGGUGACAUGAGGAUCACCCAUGUACGUGCAACUUAGUUUAAGAG | – | – | 20 | 19
37 | GGACGUCACAUCUACAUGAGGAUCACCCAUGUCUCUUGAUAUGAGGAUAUGUAUACGAAUCGUUUAUAGAAGGCAUGGACGUCC | – | – | 286 | 312
38 | ACUCGCGGAGAGAAGGGAUUUGUACAUGAGGAUCACCCAUGUCGCACGGUCAGGAUAUCUUCGUCAGGUACAACAUACGUCCCG | – | – | 16.8 | 6.99
39 | GCGCGUUGAGGAUAUACGAACAUGUCGCCAGAUGUCAUGGUACAUGAGGAUCACCCAUGUAGAAGGUGGUGCGC | 208 | 352 | – | –
40 | AUGCUUAUCGAAGGAUAUGGUUACAUGAGGAUCACCCAUGUUAUGCUUGGUUACUUGUUUAGUUUCCAGAAGGUCGAUUAGUUA | 46.9 | 174 | – | –
41 | UGUCGGAGCAGAGGAUAUUACAUGAGGAUCACCCAUGUAUGAACCAAUAGCGGGAAACAGCAAUGUAAGAAGGCUGCUCCGACA | 34.6 | 140 | – | –
42 | CCUGUCAGAGGAUAUGCAUCAGGGCUAUCCUCUAUCGCAGAACAUGAGGAUCACCCAUGUAGAAGGCUGUCAAA | 29.9 | 23.6 | – | –
43 | GUGCGUGGCUAGGAUAUUGAGGAGUUUAGUCAGCGAGAAGGAGCCACAUGAGGAUCACCCAUGUGGUGAAGCUC | 18.6 | 68.6 | – | –
44 | ACUUUAUAUGAGAAGGUGAAGUGGAAACAUGAGGAUCACCCAUGUAAUACGAAGCGUAUUUUUAUCAAGGAUAUCAUAUAAAGA | – | – | 10.8 | 8.81
45 | GCUUGUAGAGGAUAUACAAGGGCCUUAGCGGAUAACACCGCACAUGAGGAUCACCCAUGUAGAAGGCUACCACC | 16.8 | 94.1 | – | –
46 | CAUGUGUAAGGAUAUGACAAUGGUAUCUUCGGAUACCAUUGUCAGAAGGUACAUGAGGAUCACCCAUGUACAUC | 14.3 | 16.8 | – | –
47 | AGCGAGAUAGGCGAGGAUAUGCUUUUUUGCACAUGAGGAUCACCCAUGUCUUUGUUUUUUGUUUUGCAGAAGGCGCAUUCUCUUU | – | – | 18.9 | 41.2
48 | UCACGAGACUAAGGAUAUGGAGUGUCAACAUAAAACAUGAGGAUCACCCAUGUAAAGAGUACGAUUCAGAAGGUAGAGACGUGA | – | – | 43 | 25.1
49 | GAAUAUUCGUUGUACAUGAGGAUCACCCAUGUGUCUUUACAUGAGGAUAUGGAUUCUAAUUGGAUCCAGAAGGCAUGAAUAUUC | – | – | 154 | 53.1
50 | UUUAUUUUUACAGGAUAUCAUCUAUUUAACUCAUGCACAUGUUUACAUGAGGAUCACCCAUGUUUUGAGAAGGGUAUUGAAACA | – | – | 246 | 259
51 | AAUAAACUCACAGGAUAUAGCAGAGGUCGCGUGUACUUACAGGCGACGAGGCUAGAAGGGUGACCACAUGAGGAUCACCCAUGU | – | – | 1010 | 113
52 | CAGUACUGAGGAUAUACAUGAGGAUCACCCAUGUGGUUAAGCUAGGAAACUAGCAAAUGUAGAAGGCAGUACUG | 240 | 85.1 | – | –
53 | CGCAAGUAUACAUGAGGAUCACCCAUGUCAGAAAGGGUAAUCAGAAGGUACAAUUAGAGAUAGAGUAAGGAUAUGAAAUUUGCG | – | – | 750 | 274
54 | AUGCUUCACACAGGAUAUACAUGAGGAUCACCCAUGUGUCCUAAGUAGCUGACACGAGCUACGCGGUAGAAGGGUGUGAAGCAU | 21.6 | 154 | – | –
